Data as given in ChEMBL document CHEMBL4382240, “Discovery of novel 2,5-dihydroxyterephthalamide derivatives as multifunctional agents for the treatment of Alzheimer's disease” (Bioorg Med Chem, 2018).

Key:
Acetylcholinesterase [1] = target: T1, Acetylcholinesterase (Rattus norvegicus, UniProt P37136); assay: Inhibition of rat cortex AChE using acetylthiocholine iodide as substrate after 15 mins by Ellman's method
T1 sequence (P37136 whole entry): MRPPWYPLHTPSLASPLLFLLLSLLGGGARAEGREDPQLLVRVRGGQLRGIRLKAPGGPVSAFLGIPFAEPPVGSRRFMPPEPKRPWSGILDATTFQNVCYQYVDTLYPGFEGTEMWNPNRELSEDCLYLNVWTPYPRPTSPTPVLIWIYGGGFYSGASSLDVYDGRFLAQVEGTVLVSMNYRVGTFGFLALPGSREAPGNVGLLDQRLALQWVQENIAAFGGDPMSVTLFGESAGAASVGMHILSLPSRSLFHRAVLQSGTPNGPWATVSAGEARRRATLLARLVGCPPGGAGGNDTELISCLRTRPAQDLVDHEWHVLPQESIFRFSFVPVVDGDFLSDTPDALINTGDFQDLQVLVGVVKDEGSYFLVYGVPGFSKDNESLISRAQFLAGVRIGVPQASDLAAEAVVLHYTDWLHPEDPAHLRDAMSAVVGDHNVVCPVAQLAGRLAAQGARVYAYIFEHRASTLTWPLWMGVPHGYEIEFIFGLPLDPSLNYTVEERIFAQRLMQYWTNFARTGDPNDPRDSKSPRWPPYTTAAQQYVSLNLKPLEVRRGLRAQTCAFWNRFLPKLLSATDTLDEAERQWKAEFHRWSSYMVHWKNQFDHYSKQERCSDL

[2] = target: T2, Amyloid-beta precursor protein (Homo sapiens, UniProt P05067); assay: Inhibition of human amyloid beta (1 to 42) self-induced aggregation after 24 hrs by Thioflavin T based fluorometric assay
How it was run: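 Self-induced Aβ1-42 aggregation (25 µM peptide) in phosphate buffer, pH 7.4, for 24 h at 37 °C with varying compound concentrations. Aggregation read by ThT fluorescence (5 µM ThT, glycine-NaOH pH 8.5).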

[3] = Disaggregation of Cu2+ induced preformed fibrils of human amyloid beta (1 to 42) at 25 uM after 24 hrs by Thioflavin T based fluorometric assay relative to control
How it was run: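 Aβ1-42 (25 µM) with Cu2+ (25 µM) in HEPES buffer pre-aggregated 24 h at 37 °C. Compound (25 µM) then added for a further 24 h at 37 °C. Fibril content measured by ThT fluorescence (glycine-NaOH, pH 8.5). Triplicate; three independent experiments.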

Butyrylcholinesterase = Butyrylcholinesterase (Rattus norvegicus, UniProt Q9JKC1); assay: Inhibition of rat serum BuChE using butyrylthiocholine iodide as substrate after 15 mins by Ellman's method; format: ADME
Acetylcholinesterase [4] = target: Acetylcholinesterase (Electrophorus electricus, UniProt O42275); assay: Inhibition of electric eel AChE using acetylthiocholine iodide as substrate after 15 mins by Ellman's method
[5] = target: T2, Amyloid-beta precursor protein; assay: Inhibition of human amyloid beta (1 to 42) self-induced aggregation at 25 uM after 24 hrs by Thioflavin T based fluorometric assay relative to control
How it was run: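 Aβ1-42 (25 µM final) incubated with compound (25 µM final) in 50 mM phosphate buffer, pH 7.4, for 24 h at 37 °C under a sealing film. ThT (5 µM) in 50 mM glycine-NaOH, pH 8.5, then added and fluorescence measured. Triplicate; mean ± SD of three independent experiments.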

[6] = target: T2, Amyloid-beta precursor protein; assay: Disaggregation of self-induced preformed fibrils of human amyloid beta (1 to 42) at 25 uM after 24 hrs by Thioflavin T based fluorometric assay relative to control
How it was run: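 Aβ1-42 diluted in HEPES buffer (20 mM, pH 6.6, 150 mM NaCl) and pre-aggregated 24 h at 37 °C. Compound (25 µM) then added for another 24 h at 37 °C on a sealed plate. Remaining fibrils read by ThT fluorescence in glycine-NaOH, pH 8.5. Triplicate; three independent experiments.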

[7] = Inhibition of Cu2+ induced human amyloid beta (1 to 42) aggregation at 25 uM after 24 hrs by Thioflavin T based fluorometric assay relative to control
How it was run: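 Aβ1-42 (25 µM) and Cu2+ (25 µM) in HEPES buffer (20 mM, pH 6.6, 150 mM NaCl), with or without compound (25 µM final), incubated 24 h at 37 °C. ThT (5 µM) in glycine-NaOH, pH 8.5, added and fluorescence read. Triplicate; three independent experiments.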

[8] = Antioxidant activity assessed as trolox equivalent of APPH-induced radical scavenging activity at 5 uM preincubated for 15 mins followed by AAPH addition measured every minute for 90 mins by ORAC fluorescein assay; format: functional
How it was run: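 ORAC-FL in 75 mM phosphate buffer, pH 7.4. Fluorescein (150 nM final) and sample (tested at 1–10 µM) incubated 15 min at 37 °C. AAPH (12 mM final) then added, and fluorescence (ex 485/em 535 nm) read every minute for 90 min. Trolox standard 1–8 µM; result expressed as µM Trolox equivalent per µM compound. Duplicate wells; three independent experiments.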

[9] = Anti-inflammatory activity in […] cells assessed as inhibition of LPS-stimulated TNFalpha release at 10 uM preincubated for 30 mins followed by LPS stimulation and measured after 24 hrs by ELISA relative to control; format: functional; conditions: BV-2
How it was run: (§1)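 Confluent BV-2 cells in DMEM preincubated 30 min with compound, tested over 0.5–10 µM, then stimulated with LPS (1.0 µg/mL) for 24 h. Released TNF-α measured by ELISA following kit instructions. Triplicate wells; mean ± SD of three independent experiments.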

[10] = Cytotoxicity against […] cells assessed as decrease in cell viability up to 10 uM preincubated for 30 mins followed by LPS stimulation and measured after 24 hrs by MTT assay; format: cell-based
How it was run: (§2)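 BV-2 cells grown 24 h, then treated with compound (0.5, 2.5, 10.0 µM) for 30 min, with or without LPS (1.0 µg/mL), for a further 24 h. MTT (5 mg/mL) added for 4 h, formazan dissolved in DMSO, A490 read. Viability given as percent of untreated cells. Triplicate wells; three independent experiments.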

[11] = Anti-inflammatory activity in […] cells assessed as inhibition of LPS-stimulated NO release at 2.5 uM preincubated for 30 mins followed by LPS stimulation and measured after 24 hrs by Griess reagent based assay relative to control; format: functional; conditions: BV-2
How it was run: (§3)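 BV-2 cells cultured 24 h in DMEM (10% FBS, glutamine, pyruvate, pen/strep) at 37 °C, 5% CO2. Compound (DMSO stock diluted in PBS) added 30 min before LPS (1.0 µg/mL), then 24 h. Nitrite in supernatant measured by Griess reagent for 10 min at room temperature, A540, against a NaNO2 standard curve. Triplicate wells; mean ± SD of three independent experiments.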

[12] = Cytotoxicity against […] cells assessed as decrease in cell viability up to 10 uM measured after 24 hrs by MTT assay; format: cell-based; how it was run: as §2
[13] = Anti-inflammatory activity in […] cells assessed as inhibition of LPS-stimulated TNFalpha release at 2.5 uM preincubated for 30 mins followed by LPS stimulation and measured after 24 hrs by ELISA relative to control; format: functional; conditions: BV-2; how it was run: as §1
[14] = Anti-inflammatory activity in […] cells assessed as inhibition of LPS-stimulated NO release at 10 uM preincubated for 30 mins followed by LPS stimulation and measured after 24 hrs by Griess reagent based assay relative to control; format: functional; conditions: BV-2; how it was run: as §3

Butyrylcholinesterase, sequence (Q9JKC1 whole entry): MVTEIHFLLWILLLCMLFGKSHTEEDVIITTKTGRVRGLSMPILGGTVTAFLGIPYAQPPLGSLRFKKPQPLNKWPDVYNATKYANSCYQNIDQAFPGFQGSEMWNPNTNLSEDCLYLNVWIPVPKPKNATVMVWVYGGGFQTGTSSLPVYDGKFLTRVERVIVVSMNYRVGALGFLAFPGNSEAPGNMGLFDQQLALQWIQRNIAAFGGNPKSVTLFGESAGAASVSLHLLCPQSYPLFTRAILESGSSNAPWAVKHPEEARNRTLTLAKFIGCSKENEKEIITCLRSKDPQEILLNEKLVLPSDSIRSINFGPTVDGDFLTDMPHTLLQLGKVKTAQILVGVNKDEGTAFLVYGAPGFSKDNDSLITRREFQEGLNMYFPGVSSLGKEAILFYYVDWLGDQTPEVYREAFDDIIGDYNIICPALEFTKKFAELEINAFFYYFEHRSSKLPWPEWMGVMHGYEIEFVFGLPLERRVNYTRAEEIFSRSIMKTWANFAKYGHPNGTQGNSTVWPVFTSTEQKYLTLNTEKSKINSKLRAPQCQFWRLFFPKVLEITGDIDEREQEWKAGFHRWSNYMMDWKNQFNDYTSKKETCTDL
Acetylcholinesterase (Electrophorus electricus, UniProt O42275), sequence (O42275 whole entry): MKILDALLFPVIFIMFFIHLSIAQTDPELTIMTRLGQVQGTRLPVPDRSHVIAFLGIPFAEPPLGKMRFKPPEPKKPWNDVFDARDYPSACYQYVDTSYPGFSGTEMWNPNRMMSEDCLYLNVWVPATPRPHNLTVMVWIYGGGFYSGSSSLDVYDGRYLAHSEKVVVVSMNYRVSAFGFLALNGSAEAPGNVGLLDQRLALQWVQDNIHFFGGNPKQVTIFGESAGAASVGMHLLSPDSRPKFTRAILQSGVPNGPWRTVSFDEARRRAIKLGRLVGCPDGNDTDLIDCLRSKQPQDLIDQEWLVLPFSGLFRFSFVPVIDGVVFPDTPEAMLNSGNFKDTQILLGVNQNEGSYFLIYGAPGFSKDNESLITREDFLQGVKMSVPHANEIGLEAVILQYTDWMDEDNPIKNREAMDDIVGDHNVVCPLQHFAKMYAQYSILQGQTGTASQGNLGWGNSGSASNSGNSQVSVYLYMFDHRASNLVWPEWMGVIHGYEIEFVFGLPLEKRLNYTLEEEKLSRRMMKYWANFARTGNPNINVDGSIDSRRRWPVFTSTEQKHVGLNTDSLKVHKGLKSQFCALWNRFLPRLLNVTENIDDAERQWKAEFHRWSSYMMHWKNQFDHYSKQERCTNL
T2 sequence (P05067 whole entry): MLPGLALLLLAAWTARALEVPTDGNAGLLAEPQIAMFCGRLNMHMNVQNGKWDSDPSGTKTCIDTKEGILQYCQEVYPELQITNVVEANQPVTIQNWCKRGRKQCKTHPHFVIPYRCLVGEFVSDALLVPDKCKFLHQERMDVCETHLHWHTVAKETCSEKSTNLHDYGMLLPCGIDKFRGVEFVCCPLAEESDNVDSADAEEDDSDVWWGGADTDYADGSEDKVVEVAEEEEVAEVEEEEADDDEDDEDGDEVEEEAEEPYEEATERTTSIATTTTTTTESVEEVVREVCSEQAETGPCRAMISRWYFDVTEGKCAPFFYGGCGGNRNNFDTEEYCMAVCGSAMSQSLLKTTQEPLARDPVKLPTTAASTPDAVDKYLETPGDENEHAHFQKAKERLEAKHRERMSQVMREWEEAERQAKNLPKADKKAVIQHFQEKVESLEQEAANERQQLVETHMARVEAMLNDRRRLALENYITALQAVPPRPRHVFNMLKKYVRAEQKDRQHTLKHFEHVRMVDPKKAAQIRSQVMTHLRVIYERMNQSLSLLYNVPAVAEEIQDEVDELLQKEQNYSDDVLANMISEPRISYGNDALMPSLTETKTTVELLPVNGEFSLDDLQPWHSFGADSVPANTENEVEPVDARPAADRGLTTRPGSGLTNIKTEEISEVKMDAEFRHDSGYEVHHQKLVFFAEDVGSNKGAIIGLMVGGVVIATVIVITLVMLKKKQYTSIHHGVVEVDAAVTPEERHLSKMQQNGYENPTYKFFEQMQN

Row | SMILES | IC50 (Acetylcholinesterase [1]) | IC50 [2] | Activity [3] | IC50 (Butyrylcholinesterase) | IC50 (Acetylcholinesterase [4]) | inhibition [5] | Activity [6] | inhibition [7] | Activity [8] | inhibition at 10 µM [9] | Activity [10] | inhibition at 2.5 µM [11] | Activity [12] | inhibition at 2.5 µM [13] | inhibition at 10 µM [14]
1 | CCN(CCCCCCNC(=O)c1cc(O)c(C(=O)NCCCCCCN(CC)Cc2ccccc2)cc1O)Cc1ccccc1 | 4.6 µM | 2.8 µM | 82.3% | 47.2 µM | 22.9 µM | 91.4% | 83.5% | 74.3% | 1.27 equiv | – | – | – | – | – | –
2 | CCN(CCCCNC(=O)c1cc(O)c(C(=O)NCCCCN(CC)Cc2ccccc2N(C)C)cc1O)Cc1ccccc1N(C)C | 4.17 µM | 3.71 µM | 83.3% | > 100 µM | 10.8 µM | 99.7% | 64.4% | 69.4% | 1.16 equiv | – | – | – | – | – | –
3 | O=C(O)c1cc(O)c(C(=O)O)cc1O | > 100 µM | – | – | > 100 µM | > 100 µM | 4.7% | – | 8.1% | 4.7 equiv | 18.2% | Non-Toxic | 8.3% | Non-Toxic | 5.9% | 12.5%
4 | CC(C(=O)O)c1ccc(-c2ccccc2)c(F)c1 (stereo not given) [FLURBIPROFEN] | – | – | – | – | – | – | – | – | – | 30.3% | Non-Toxic | 11.8% | Non-Toxic | 9.6% | 23%
5 | CN(CCCCNC(=O)c1cc(O)c(C(=O)NCCCCN(C)Cc2ccccc2)cc1O)Cc1ccccc1 | 5.21 µM | 3.55 µM | 77.9% | > 100 µM | 12.6 µM | 90% | 67.7% | 77.6% | 1.52 equiv | – | – | – | – | – | –
6 | CCOC(=O)c1cc(O)c(C(=O)OCC)cc1O | > 100 µM | – | – | > 100 µM | > 100 µM | 6.5% | – | 30.7% | 0.96 equiv | – | – | – | – | – | –
7 | CCN(CCCNC(=O)c1cc(O)c(C(=O)NCCCN(CC)Cc2ccccc2)cc1O)Cc1ccccc1 | 7.8 µM | 4.2 µM | 70.6% | > 100 µM | 26.8 µM | 81% | 62.7% | 57.6% | 0.95 equiv | – | – | – | – | – | –
8 | CN(CCCCCCNC(=O)c1cc(O)c(C(=O)NCCCCCCN(C)Cc2ccccc2)cc1O)Cc1ccccc1 | 5.6 µM | 2.37 µM | 89.3% | 41.9 µM | 13.1 µM | 99.8% | 80.9% | 89.1% | 1.01 equiv | – | – | – | – | – | –
9 | CCN(CCCCNC(=O)c1cc(O)c(C(=O)NCCCCN(CC)Cc2ccc(N(C)C)cc2)cc1O)Cc1ccc(N(C)C)cc1 | 27.4 µM | 3.16 µM | 84.7% | > 100 µM | 47.4 µM | 99.9% | 60.4% | 82.5% | 3.23 equiv | – | – | – | – | – | –
10 | COc1cc(/C=C/C(=O)CC(=O)/C=C/c2ccc(O)c(OC)c2)ccc1O | – | – | 54.7% | – | – | – | – | 66% | – | – | – | – | – | – | –
11 | COc1ccccc1CN(C)CCCNC(=O)c1cc(O)c(C(=O)NCCCN(C)Cc2ccccc2OC)cc1O | 9.21 µM | 3.63 µM | 73.5% | 17.3 µM | 39.7 µM | 93.5% | 70.1% | 70.4% | 1.37 equiv | – | – | – | – | – | –
12 | O=C(NCCCCN1CCOc2ccccc2C1)c1cc(O)c(C(=O)NCCCCN2CCOc3ccccc3C2)cc1O | 30.8 µM | 5.47 µM | 85.3% | > 100 µM | 64.8 µM | 71.6% | 67.4% | 74% | 1.02 equiv | – | – | – | – | – | –
13 | CCN(CCCCNC(=O)c1cc(O)c(C(=O)NCCCCN(CC)Cc2ccccc2)cc1O)Cc1ccccc1 | 4.05 µM | 3.86 µM | 80% | > 100 µM | 14 µM | 88% | 81.1% | 84.1% | 0.93 equiv | – | – | – | – | – | –
14 | CN(CCCNC(=O)c1cc(O)c(C(=O)NCCCN(C)Cc2ccccc2)cc1O)Cc1ccccc1 | 11.3 µM | 3.98 µM | 71.3% | > 100 µM | 14.1 µM | 85% | 68.5% | 81.2% | 1.21 equiv | – | – | – | – | – | –
15 | COc1ccccc1CN(C)CCCCCCNC(=O)c1cc(O)c(C(=O)NCCCCCCN(C)Cc2ccccc2OC)cc1O | 10.6 µM | 2.31 µM | 89.8% | 40.5 µM | 6.11 µM | 99.7% | 76.3% | 85.3% | 0.62 equiv | – | – | – | – | – | –
